For orientation: Km means the concentration of substrate that gives half-maximal velocity. Usually kcat stands for the number of substrate molecules converted per active site and unit of time at saturation.

Substrate in the series: CC[C@H](C)[C@H](N)C(=O)N[C@@H](CCCCN)C(=O)N[C@H](C(=O)N[C@@H](CCC(=O)O)C(=O)N[C@@H](CCC(=O)O)C(=O)N[C@H](C(=O)N[C@@H](CO)C(=O)N[C@@H](CCC(=O)O)C(=O)N[C@H](C(=O)N[C@@H](CC(N)=O)C(=O)N[C@@H](CC(C)C)C(=O)N[C@@H](CC(=O)O)C(=O)N[C@@H](C)C(=O)N[C@@H](CCC(=O)O)C(=O)N[C@@H](Cc1ccccc1)C(=O)N[C@@H](CCCNC(=N)N)C(=O)N[C@@H](Cc1cnc[nH]1)C(=O)N[C@@H](CC(=O)O)C(=O)N[C@@H](CO)C(=O)NCC(N)=O)C(C)C)[C@@H](C)CC)[C@@H](C)O
The series is described as follows: Activity of recombinant BACE assessed as substrate cleavage at 105 uM after 15 mins by HPLC analysis. A digest of the protocol: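 Kinetic run: rBACE1 (33 nM) added to eicosapeptide amide at final concentrations 0–105, 37 °C, 15 min. Aliquots analysed by HPLC, and initial rates taken from the decrease in substrate peak area. Km obtained from a plot of [S]/v versus [S]. Measurements done three times and averaged.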

B1: Beta-secretase 1 (Homo sapiens), P56817 (protein)
chain: MAQALPWLLLWMGAGVLPAHGTQHGIRLPLRSGLGGAPLGLRLPRETDEEPEEPGRRGSFVEMVDNLRGKSGQGYYVEMTVGSPPQTLNILVDTGSSNFAVGAAPHPFLHRYYQRQLSSTYRDLRKGVYVPYTQGKWEGELGTDLVSIPHGPNVTVRANIAAITESDKFFINGSNWEGILGLAYAEIARPDDSLEPFFDSLVKQTHVPNLFSLQLCGAGFPLNQSEVLASVGGSMIIGGIDHSLYTGSLWYTPIRREWYYEVIIVRVEINGQDLKMDCKEYNYDKSIVDSGTTNLRLPKKVFEAAVKSIKAASSTEKFPDGFWLGEQLVCWQAGTTPWNIFPVISLYLMGEVTNQSFRITILPQQYLRPVEDVATSQDDCYKFAISQSSTGTVMGAVIMEGFYVVFDRARKRIGFAVSACHVHDEFRTAAVEGPFVTLDMEDCGYNIPQTDESTLMTIAYVMAAICALFMLPLCLMVCQWRCLRCLRQQHDDFADDISLLK
On to B1, for which the Michaelis-Menten constant (Km) is 5.5 µM and the turnover number (kcat) worked out at 1720 s⁻¹.

(Values after ChEMBL document CHEMBL1773037, “Evaluation of superior BACE1 cleavage sequences containing unnatural amino acids” (Bioorg Med Chem, 2011).)
